STAT1 blocker = STAT1 signaling inhibition; NIH 3T3 STAT1-luciferase reporter, IFN-gamma, luminescence; inhibition, % at 5.5 µM; 0.35% of 200,000 active; AID 920;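 active means inhibition above a set limit, the mean inhibition across all tested compounds plus 3 SD, cut at about 34% in these data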;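 further: 0% = IFN-gamma with DMSO and 100% = IFN-gamma with 300 µM nifuroxazide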
APP 5'UTR act = activates APP 5'UTR luciferase reporter | SH-SY5Y APP 5'UTR luciferase reporter, luminescence; zero percent = DMSO vehicle wells | activation, % at 2 µM | 1% of 190,000 active;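 active means activation above a set limit, based on mean plus 3 SD of controls, cut at about 140% in these data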
NF-kB expr up = raises NF-kB expression in human neuronal cells; fold change at 12.5 µM; NF-kB reporter expression; stronger effect = higher value; 1.6% of 190,000 active; in the data active means fold change above about 3.3
STAT1 act-1 = activators of IFN-gamma induced STAT1 signaling | NIH 3T3 STAT1-luciferase reporter, luminescence; 100% = IFN-gamma alone, no compound | activation (% of control), % at 5.5 µM | 2.6% of 200,000 active | AID 932;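 active means activation above the screen-wide mean activation plus 3 SD, cut at about 130% in these data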;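 further: raw ratio to IFN-gamma control signal so 100% means no change and 0% no light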
STAT3 inh = inhibitors of IL-6 induced STAT3 signaling | 0.89% of 190,000 active | AID 862 | inhibition, % at 5.5 µM | U3A cells, IL-6 STAT3-luciferase reporter, luminescence; host cell line lacks STAT1;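 active means inhibition above the mean inhibition across all screened compounds plus 3 SD, cut at about 44% in these data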;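 further: 0% = DMSO only wells and 100% = 100 µM nifuroxazide control wells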
STAT3 act-1 = increases IL-6 driven STAT3 reporter signal; U3A cells, IL-6 STAT3-luciferase reporter, luminescence; 100% = signal with IL-6 EC80 alone; activation (% of control), % at 5.6 µM; 0.91% of 190,000 active; AID 871;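 active means activation above the screen-wide mean of compound activation plus 3 SD, cut at about 130% in these data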;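 further: 0% = background luminescence of wells with medium and substrate only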
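Material: STAT3-luciferase reporter U3A cells; Probe or stimulus: IL-6 (33 ng/mL); Incubation: compound pre-incubation 1 h before IL-6, then 6 h stimulation at 37 °C; Technique: luminescence from STAT3-driven luciferase reporter; Evaluation: % activation versus median of IL-6-stimulated wells; Controls: IL-6-only high control.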
STAT3 act-2 = STAT3 activation, confirmation assay; shares compounds with STAT3 act-1; U3A STAT3-luciferase reporter, IL-6 potentiation, luminescence; U3A cells lack STAT1; 100 means same as IL-6 alone; potentiation (% of control), % at 5.7 µM; 64% of 1,200 active; AID 1267;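 active means percent activation of the STAT3 luciferase reporter above a set limit taken from the earlier primary screen, cut at about 130% in these data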;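 further: 0% = background signal of medium plus substrate and 100% = median of IL-6 with DMSO wells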
NFkB act 2 = activates NF-kappaB, counter-screen to STAT3 activators | shares compounds with STAT3 act-1 | human cells, NF-kappaB reporter activation | activation (% of control), % at 5.7 µM | 11% of 1,200 active | AID 1309; in the data active means activation above about 120%;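 further: reporter induced by TNF-alpha stimulation; 100% = median of stimulated DMSO wells and 0% = no signal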
STAT1 act-2 = activates STAT1, counter-screen to STAT3 activators. shares compounds with STAT3 act-1. NIH 3T3 STAT1-luciferase reporter, IFN-gamma, luminescence. activation (% of control), % at 5.7 µM. 13% of 1,200 active. AID 1318;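 active means activation above the solvent-only control well mean plus 3 SD, set per screening run, cut at about 120% in these data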;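 further: 100% = IFN-gamma with DMSO median signal so 100% means no change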
The depositor's hits bear a star; . = no result shown. This is a sample that favours compounds with a hit; in the whole collection about 4.9% have one here.

SMILES	STAT1 blocker	APP 5'UTR act	NF-kB expr up	STAT1 act-1	STAT3 inh	STAT3 act-1	STAT3 act-2	NFkB act 2	STAT1 act-2
Cc1cc(/C=N/NC(N)=S)c(C)n1-c1cccc(Cl)c1	-1	-8	1.1	99	11	97	.	.	.
Cc1cccc(NC(=O)c2cnc3sccn3c2=O)n1	-25	-15	.	122	10	96	.	.	.
O=C1CCC(CCC(=O)N2CCCC(C(=O)c3cccc(C(F)(F)F)c3)C2)=NN1 (stereo not drawn)	-6	16	1.4	105	14	97	.	.	.
O=C(NC(=S)Nc1ccccc1N1CCCC1)c1cccc(F)c1	6	-1	1.2	93	-57	152*	154*	105	89
CCOc1cc(S(=O)(=O)n2ccnc2)ccc1Br	-15	-1	1	110	-1	105	.	.	.
Cc1ccc2nc(SCC(=O)Nc3cc([N+](=O)[O-])ccc3F)[nH]c2c1	12	2	1.5	89	-53	139*	139*	107	97
Cc1nc(CSc2ccc(Cl)cc2)cc(NCc2ccccc2)n1	2	4	1.2	98	4	103	.	.	.
Cc1ccc2oc(-c3cccc(NC(=S)NC(=O)/C=C/c4ccco4)c3)nc2c1	-11	16	0.49	110	-37	138*	130	109	123*
CCOC(=O)C1(Cc2cccc(F)c2)CCN(C(=O)c2cnccn2)CC1	-1	6	1	101	5	101	.	.	.
Cc1ccc(/C=C/c2ccc(=O)n(Cc3ccccc3Cl)n2)cc1	-2	4	1.4	100	8	95	.	.	.
C/C(N)=C(/C#N)C(=O)CSc1nnc(COc2ccccc2Cl)o1	2	-6	1.1	99	-39	139*	134*	118	106
O=C1C2CC=C(Cl)CC2C(=O)N1CCc1c[nH]c2ccccc12 (stereo not drawn)	3	10	1.3	97	-43	141*	149*	103	87
CCOC(=O)CSc1nc(-c2ccccc2)nc2c1oc1ccccc12	8	-15	1	93	-37	137*	134*	111	94
Cc1occc1-c1nnc(SCC(=O)c2c[nH]c3ccccc23)n1C	9	2	0.97	92	-51	145*	123	103	93
COC(=O)c1ccc(C(=O)NC(=S)Nc2ccc3nc(SC)sc3c2)cc1	-9	-3	1.1	108	4	97	.	.	.
COc1cc(-c2nc3cccc(C)n3c2NCC2CCCO2)ccc1O (stereo not drawn)	-16	21	1.5	113	9	94	.	.	.
S=c1[nH]nc(CSc2nc3ccccc3s2)o1	10	6	1.1	91	-43	142*	142*	100	97
Cc1ccc(C)c(N=Nc2nc3ccccc3n2C)c1	-28	161*	3.9*	126	-74	176*	223*	154*	237*
CCCCNC(=O)c1cc2c(-c3ccc(Cl)cc3)nn(C)c2s1	-2	-1	0.92	101	-36	138*	151*	111	105
Cc1ccc2cccc(NC(=S)NC(=O)c3ccn(C)n3)c2n1	7	3	0.74	92	-30	127	.	.	.
CN(C)c1cc(O)c(C(=S)Nc2ccccc2)c(N(C)C)c1	-8	19	0.96	107	-48	146*	136*	110	113
CCN(CC)CCC(=O)NN	1	5	1	98	5	99	.	.	.
Cc1ccc(C)c(/C(O)=C2/C(=O)C(=O)N(CCN3CCOCC3)C2c2ccc(C)o2)c1 (stereo not drawn)	12	6	0.9	89	-37	136*	129	107	102
NC(=O)c1sc2nc3c(cc2c1N)CCC3	-10	27	2	109	26	83	.	.	.
O=c1[nH]c2ccccc2nc1Cc1ccccc1	2	-19	0.91	98	12	92	.	.	.
SMILES	STAT1 blocker	APP 5'UTR act	NF-kB expr up	STAT1 act-1	STAT3 inh	STAT3 act-1	STAT3 act-2	NFkB act 2	STAT1 act-2
Cc1cc(NS(=O)(=O)c2ccc(NC(=O)c3oc4ccccc4c3C)cc2)no1	-3	-20	1	103	-53	145*	129	106	102
CCOC(=O)CC(=O)CSc1nc(-c2ccc3c(c2)OCO3)cc(C(F)(F)F)c1C#N	8	11	1.2	93	-34	140*	118	98	93
Cc1nn(C)c(Oc2ccc(Cl)cc2)c1C(=O)Nc1ccc(F)cc1F	7	8	0.82	94	17	90	.	.	.
CN(C)C(=O)N1CCC(C(=O)NCc2cccs2)CC1	1	2	1.2	98	-49	145*	95	102	100
Nc1nc(CSc2n[nH]c(-c3ccccc3)n2)nc(Nc2ccccc2)n1	5	6	0.62	96	32	78	.	.	.
Cc1cc(C(=O)CN2C(=O)NC(c3ccccc3)(c3ccccc3)C2=O)c(C)n1Cc1ccccc1	-2	13	0.83	102	5	98	.	.	.
Fc1cccc2sc(Nc3nc4ccccc4s3)nc12	-24	96	1.2	121	-92	177*	210*	129*	156*
CCCNC(=O)CN1C(=O)NC(CCc2ccccc2)C1=O (stereo not drawn)	6	17	1.2	96	3	102	.	.	.
Cc1ccc(-n2nc(C)c3c2OC(N)=C(C#N)C3c2cccs2)cc1 (stereo not drawn)	11	2	0.88	90	-42	142*	157*	110	94
CCN(C(=S)NC(=O)c1ccccc1Br)C1CCCCC1	3	11	0.95	97	3	102	.	.	.
N#C/C(=C\c1ccccc1[N+](=O)[O-])c1nc(C2CC2)cs1	-7	18	2.8	106	-48	146*	154*	106	110
Cc1cc2cc(C)c3nnc(SCC(=O)Nc4ccc(S(=O)(=O)N5CCCCC5)cc4)n3c2cc1C	7	8	1.2	94	3	95	.	.	.
CC(C)Oc1ccc2ccccc2c1C=O	15	6	1.2	87	7	100	.	.	.
O=C(c1cnn2c(C(F)(F)F)cc(-c3ccccc3)nc12)N1CCCCC1c1cccnc1 (stereo not drawn)	-1	-5	1.1	99	-4	105	.	.	.
COc1ccc(Br)cc1C(=O)Nc1cccc(C)c1	2	15	1.1	98	-67	157*	139*	107	95
CC(C)NC(=O)c1cc2c(-c3ccc(Cl)cc3)nn(C)c2s1	6	-12	1	95	-58	158*	150*	109	105
